Measured values reported in ChEMBL document CHEMBL5136984, “Synthesis and antiproliferative activity of 6BrCaQ-TPP conjugates for targeting the mitochondrial heat shock protein TRAP1” (Eur J Med Chem, 2022).
Calls of active or inactive are those of the source. No cut-off for these calls is given here.

Key:
MDA-MB-231 [1] = experiment: Cytotoxicity against human MDA-MB-231 cells assessed as induction of cell death incubated for 72 hrs by Celltiter Glo assay; assay type: functional; settings: read-out: LC50 (the source's name)
Method in brief: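 MDA-MB-231 cells were exposed to compounds for 72 h, and survival was quantified by CellTiter-Glo luminescence. From the curves, GI50 (50% growth inhibition), TGI (cell number equal to that at start), LC50 (end cell number 50% of start) and IC50 (50% inhibition of cell activity) were derived.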

MDA-MB-231 [2] = experiment: Cytotoxicity against human MDA-MB-231 cells assessed as cell growth inhibition incubated for 72 hrs by Celltiter Glo assay; assay type: functional, cell-based; settings: for GI50: MDA-MB-231, time 72 hrs; for IC50: MDA-MB-231, 72 h
Method in brief: (§1)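 MDA-MB-231 cells exposed for 72 h; survival quantified by CellTiter Glo luminescence. GI50 = 50% growth inhibition; TGI = concentration at which final cell number equals the starting number; LC50 and IC50 also derived from the same curves.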

MDA-MB-231 [3] = experiment: Cytotoxicity against human MDA-MB-231 cells assessed as concentration required for complete tumor growth inhibition incubated for 72 hrs by Celltiter Glo assay; assay type: functional; method in brief: as §1
HT-29 [4] = experiment: Induction of mitochondrial membrane potential depolarization in human HT-29 cells assessed as reduction in fluorescence intensity at 0.1 to 1 uM measured after 2 to 6 hrs by TMRE staining based analysis relative to control; assay type: functional; design: scale not given: the % may be the effect or the level left; settings: dose 0.1-1 µM, time 2-6 hrs
Method in brief: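 HT-29 cells (2,500/well) seeded the day before, exposed 2, 3 or 6 h at 0.1, 0.5 and 1 µM. CCCP 50 µM for 20 min served as depolarization control. TMRE added at 200 nM final for 20 min at 37 °C, fluorescence read by microplate, relative to untreated cells. 3–8 replicate wells per condition.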

K562 = experiment: Cytotoxicity against human K562 cells assessed as induction of cell death incubated for 72 hrs by MTT assay; assay type: functional; settings: read-out: LC50 (the source's name)
Method in brief: (§2)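 Cells were seeded at 2,500 per well and treated 24 h later for 72 h, with 4 replicates per condition and at least three independent experiments. MTT (5 mg/mL solution) was added for 2 h, then the medium was replaced by DMSO. Absorbance at 570 nm was blank-corrected using cell-free wells containing compound, and untreated cells were set as 100% metabolic activity.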

MDA-MB-231 [5] = experiment: Cytotoxicity against human MDA-MB-231 cells assessed as induction of cell death incubated for 72 hrs by MTT assay; assay type: functional; settings: read-out: LC50 (the source's name); method in brief: as §2
PC-3 = experiment: Cytotoxicity against human PC-3 cells assessed as induction of cell death incubated for 72 hrs by MTS assay; assay type: functional; settings: read-out: LC50 (the source's name)
HT-29 [6] = experiment: Cytotoxicity against human HT-29 cells assessed as inhibition of cell growth incubated for 72 hrs by MTT assay; assay type: functional, cell-based; settings: HT-29, 72 h
Method in brief: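 HT-29 cells (McCoy medium, 10% FBS, 2 mM glutamine) seeded at 2,500/well, treated 24 h later for 72 h. MTT (5 mg/mL solution) 2 h, formazan dissolved in DMSO, A570 corrected for cell-free blanks with compound. Untreated wells set as 100%. Quadruplicates, at least three independent experiments.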

HCT-116 [7] = experiment: Cytotoxicity against human HCT-116 cells assessed as induction of cell death incubated for 72 hrs by MTT assay; assay type: functional; settings: read-out: LC50 (the source's name); method in brief: as §2
HT-29 [8] = experiment: Cytotoxicity against human HT-29 cells assessed as reduction in viable cells incubated for 72 hrs by trypan blue staining based optical microscopic analysis relative to control; assay type: functional, cell-based; settings: HT-29, 72 h
Method in brief: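 HT-29 cells seeded at 30,000/well, treated 24 h later for 72 h. Cells washed with PBS, trypsinized, resuspended in medium and mixed 1:1 with trypan blue. Viable and dead cells counted by optical microscopy on a counting slide. Each condition analysed 3 times.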

HCT-116 [9] = experiment: Cytotoxicity against human HCT-116 cells assessed as cell viability at 1 uM incubated for 72 hrs by MTT assay relative to control; assay type: functional; settings: read-out: Activity
Method in brief: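 MTT read-out after 72 h exposure; 2,500 cells/well seeded and treated 24 h later. MTT solution (5 mg/mL) added for 2 h, medium replaced by DMSO, absorbance at 570 nm corrected for cell-free blanks with compound. Untreated cells taken as 100% metabolic activity. Quadruplicate wells, experiment repeated at least three times.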

HT-29 [10] = experiment: Downregulation of SDHA protein expression in human HT-29 cells incubated for 24 hrs by Western blot analysis; assay type: functional, cell-based; settings: dose 0.1-1 µM, DDE = dose-dependent effect
Method in brief: (§3)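 HT-29 cells exposed 24 h at 0.1, 0.5 and 1 µM; RIPA lysates, 30 µg protein on 4–15% stain-free SDS-PAGE, PVDF transfer. Anti-SDH-A (mouse, 1:500) or anti-SDH-B (rabbit, 1:250) overnight at 4 °C, HRP secondary, ECL. Densitometry normalized to stain-free total protein; duplicate blots.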

HT-29 [11] = experiment: Downregulation of SDHB protein expression in human HT-29 cells incubated for 24 hrs by Western blot analysis; assay type: functional, cell-based; settings: dose 0.1-1 µM, DDE = dose-dependent effect; method in brief: as §3
[12] = target: T1, Heat shock factor protein 1 (Homo sapiens) (UniProt Q00613); experiment: Induction of HSF-1 degradation in human HT-29 cells at 0.5 uM incubated for 24 hrs by Western blot analysis; assay type: cell-based
T1 sequence (whole entry): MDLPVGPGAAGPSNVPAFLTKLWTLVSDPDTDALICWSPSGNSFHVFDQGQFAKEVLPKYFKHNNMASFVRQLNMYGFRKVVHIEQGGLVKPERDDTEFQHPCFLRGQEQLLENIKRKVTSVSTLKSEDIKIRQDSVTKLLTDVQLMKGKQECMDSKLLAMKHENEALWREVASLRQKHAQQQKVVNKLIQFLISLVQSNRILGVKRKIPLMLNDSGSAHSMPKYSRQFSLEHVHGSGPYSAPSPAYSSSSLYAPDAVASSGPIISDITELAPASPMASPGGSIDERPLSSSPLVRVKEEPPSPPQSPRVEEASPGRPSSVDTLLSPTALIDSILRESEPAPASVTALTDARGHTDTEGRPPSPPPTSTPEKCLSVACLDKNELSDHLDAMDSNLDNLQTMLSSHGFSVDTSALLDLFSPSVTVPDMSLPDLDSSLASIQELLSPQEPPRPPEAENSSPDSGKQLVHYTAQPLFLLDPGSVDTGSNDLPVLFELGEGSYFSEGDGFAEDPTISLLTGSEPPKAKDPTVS
Method in brief: (§4)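 HT-29 cells treated 24 h, lysed in RIPA with protease inhibitors 30 min on ice. 30 µg protein denatured at 95 °C with β-mercaptoethanol, run on 4–15% stain-free gels, transferred to PVDF. Blocked in 5% milk/TBS-Tween, primary antibody overnight at 4 °C, HRP secondary 1 h, ECL detection. Signals normalized to stain-free total protein. Blots in duplicate.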

HT-29 [13] = experiment: Downregulation of HSP70 protein expression in human HT-29 cells at 0.1 to 0.5 uM incubated for 24 hrs by Western blot analysis; assay type: functional, cell-based; settings: dose 0.1-0.5 µM; method in brief: as §4
HT-29 [14] = experiment: Cytotoxicity against human HT-29 cells assessed as dead cells at 0.1 to 2 uM incubated for 72 hrs by trypan blue staining based optical microscopic analysis relative to control; assay type: functional; settings: dose 0.1-2 µM
Method in brief: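 HT-29 cells were grown in McCoy medium with 10% FBS and 2 mM L-glutamine at 37 °C under 5% CO2, seeded at 30,000 per well and treated 24 h later for 72 h. Cells were PBS-washed, trypsinized, mixed 1:1 with trypan blue, and viable and dead cells were counted by light microscopy. Each condition was run three times.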

HT-29 [15] = experiment: Cytotoxicity against human HT-29 cells assessed as cell mortality at 0.1 to 1 uM incubated for 2 to 6 hrs by MTT assay; assay type: toxicity, cell-based; settings: ht-29, 1 µM, dose lower 0.1 µM, time lower 2 hrs, dose upper 1 µM, time upper 6 hrs
HT-29 [16] = experiment: Downregulation of HSP27 protein expression in human HT-29 cells at 0.1 to 0.5 uM incubated for 24 hrs by Western blot analysis; assay type: functional, cell-based; settings: dose 0.1-0.5 µM; method in brief: as §4
[17] = Drug localization in vesicle of human A549 cells at 2 uM measured after 4 hrs by MitoTracker Deep Red based confocal microscopic analysis; settings: a549, 4 h

| SMILES | CC50 (MDA-MB-231 [1]) [nM] | GI50 (MDA-MB-231 [2]) [nM] | EC (MDA-MB-231 [3]) [µM] | IC50 (MDA-MB-231 [2]) [nM] | further results |
| --- | --- | --- | --- | --- | --- |
| Cn1c(=O)c(NC(=O)c2ccc(OCCC[P+](c3ccccc3)(c3ccccc3)c3ccccc3)cc2)cc2cc(Br)ccc21.[Br-] | 380 | 60 | 0.16 |  |  |
| Cn1c(=O)c(NC(=O)c2ccc(OCCCCCCCCCCBr)cc2)cc2cc(Br)ccc21 |  |  |  | 7000 |  |
| Cn1c(=O)c(NC(=O)c2ccc(OCCCCCCC[P+](c3ccccc3)(c3ccccc3)c3ccccc3)cc2)cc2cc(Br)ccc21.[Br-] | 490 | 65 | 0.18 | 82 |  |
| OCCCCCCCCCC[P+](c1ccccc1)(c1ccccc1)c1ccccc1.[Br-] |  |  |  |  | Activity (HT-29 [4]): <=35% |
| COc1ccc(C(=O)Nc2cc3cc(Br)ccc3n(C)c2=O)cc1 | 380 | 60 | 0.16 |  | CC50 (K562): 48000 nM; CC50 (MDA-MB-231 [5]): 2000 nM; Activity (HT-29 [4]): -30%; CC50 (PC-3): 10000 nM; IC50 (HT-29 [6]): > 20000 nM; CC50 (HCT-116 [7]): 7000 nM |
| Cn1c(=O)c(NC(=O)c2ccc(OCCCCCCCCCCCC[P+](c3ccccc3)(c3ccccc3)c3ccccc3)cc2)cc2cc(Br)ccc21.[Br-] | 17900 | 11000 | 15.2 |  |  |
| Cn1c(=O)c(NC(=O)c2ccc(OCCCCCCCCCC[P+](c3ccccc3)(c3ccccc3)c3ccccc3)cc2)cc2cc(Br)ccc21.[Br-] | 180 | 8 | 0.037 | 8 | IC50 (HT-29 [8]): < 100 nM; viability at 1 µM (HCT-116 [9]): 11%; Activity (HT-29 [10]): Dde; Activity (HT-29 [11]): Dde; CC50 (K562): 107 nM; Activity [12]: Active; CC50 (MDA-MB-231 [5]): 180 nM; Activity (HT-29 [4]): <=68%; CC50 (PC-3): 300 nM; Activity (HT-29 [13]): Active; Activity (HT-29 [14]): <10%; Activity (HT-29 [15]): Non-Toxic; Activity (HT-29 [16]): Active; IC50 (HT-29 [6]): < 100 nM; CC50 (HCT-116 [7]): 36 nM |
| Cn1c(=O)c(NC(=O)c2ccc(OCCCCC[P+](c3ccccc3)(c3ccccc3)c3ccccc3)cc2)cc2cc(Br)ccc21.[Br-] | 100 | 83 | 0.093 | 87 |  |
| Cn1c(=O)c(NC(=O)c2ccc(OCCCC[P+](c3ccccc3)(c3ccccc3)c3ccccc3)cc2)cc2cc(Br)ccc21.[Br-] | 110 | 76 | 0.091 | 82 |  |
| Cn1c(=O)c(NC(=O)c2ccc(O)cc2)cc2cc(Br)ccc21 | 17600 | 5790 | 10.97 | 7150 |  |
| Cn1c(=O)c(NC(=O)c2ccc(OCCCCCCCCCCOc3ccc(N(c4ccc(/C=C/c5cc[n+](C)cc5)cc4)c4ccc(/C=C/c5cc[n+](C)cc5)cc4)cc3)cc2)cc2cc(Br)ccc21.[I-].[I-] |  |  |  |  | viability at 1 µM (HCT-116 [9]): 95%; Drug uptake [17]: Active |
| Cn1c(=O)c(NC(=O)c2ccc(OCCCCCCCCCC[P+](c3ccccc3)(c3ccccc3)c3ccccc3)cc2)cc2ccccc21.[Br-] | 310 | 26 | 0.092 | 49 |  |
